Data taken from ChEMBL document CHEMBL1629587, “Discovery of a small-molecule inhibitor of {beta}-1,6-glucan synthesis” (2009).
The source made the active and inactive calls.

Legend:
[1] = system: Candida tropicalis; experiment: Antifungal activity against Candida tropicalis ATCC 200956 after 24 hrs by microdilution method; format: functional; conditions: ATCC 200956, 24 h
Summary of the method: (§1)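 CLSI broth microdilution run at 30°C instead of standard temperature; starting inoculum 1 × 10^3 to 3 × 10^3 cells/ml; DMSO under 1% final. Endpoints: MIC-0 = lowest concentration giving an optically clear well; MIC-2 = 50% drop versus drug-free control in absorbance at 570 nm with alamar blue redox indicator, used because treated cells clump.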

[2] = system: Candida tropicalis; experiment: Antifungal activity against Candida tropicalis TIMM0313 after 24 hrs by microdilution method; format: functional; conditions: TIMM0313, 24 h; summary of the method: as §1
[3] = system: Kluyveromyces marxianus; experiment: Antifungal activity against Candida kefyr ATCC 46764 after 24 hrs by microdilution method; format: functional; conditions: ATCC 46764, 24 h; summary of the method: as §1
[4] = system: Cryptococcus neoformans; experiment: Antifungal activity against Cryptococcus neoformans ATCC 90112 after 24 hrs by microdilution method; format: functional; conditions: ATCC 90112, 24 h; summary of the method: as §1
[5] = system: Trichosporon asahii; experiment: Antifungal activity against Trichosporon asahii ATCC 90039 after 24 hrs by microdilution method; format: functional; conditions: ATCC 90039, 24 h; summary of the method: as §1
[6] = system: Aspergillus fumigatus; experiment: Antifungal activity against Aspergillus fumigatus ATCC 36607 after 24 hrs by microdilution method; format: functional; conditions: ATCC 36607, 24 h; summary of the method: as §1
[7] = system: Aspergillus flavus; experiment: Antifungal activity against Aspergillus flavus ATCC 64025 after 24 hrs by microdilution method; format: functional; conditions: ATCC 64025, 24 h; summary of the method: as §1
[8] = system: Candida albicans; experiment: Fungicidal activity against Candida albicans ATCC 24433 after 24 hrs by microdilution method; format: functional; conditions: ATCC 24433, 24 h
Summary of the method: (§2)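 Fungicidal concentration: after the MIC plate read, 4 μl from each well transferred into 200 μl MOPS-buffered RPMI, incubated 24 h at 30°C; MFC = lowest drug concentration with no visible growth.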

[9] = system: Candida tropicalis; experiment: Fungicidal activity against Candida tropicalis TIMM0313 after 24 hrs by microdilution method; format: functional; conditions: TIMM0313, 24 h; summary of the method: as §2
[10] = system: Nakaseomyces glabratus; experiment: Induction of multibudding phenotype in Candida glabrata IFO0622 after 18 hrs by microscopy; format: functional, organism-based
Summary of the method: (§3)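 Exponential-phase cells suspended in RPMI 1640 with or without drug (2 μg/ml shown), shaken gently 18 h at 30°C, fixed in 3% glutaraldehyde in 0.1 M phosphate buffer, inspected by inverted light microscopy.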

[11] = system: Candida albicans; experiment: Induction of multibudding phenotype in Candida albicans ATCC 24433 after 18 hrs by microscopy; format: functional, organism-based; summary of the method: as §3
[12] = system: Candida albicans; experiment: Inhibition of hyphal elongation of Candida albicans ATCC 24433 at 1 ug/ml after 6 hrs by microscopy; format: functional, organism-based
Summary of the method: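 Hyphae induced in HFM-7 medium (Lee's medium also used) on type I collagen-coated wells, drug 0, 1, 4 or 16 μg/ml; static culture at 37°C, viewed by light microscopy after 6 h or 24 h.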

[13] = system: Cryptococcus neoformans; experiment: Antifungal activity against Cryptococcus neoformans ATCC 90112 at 32 ug/ml after 24 hrs by microdilution method; format: functional, organism-based; summary of the method: as §1
[14] = system: Aspergillus sp.; experiment: Antifungal activity against Aspergillus sp. at 32 ug/ml after 24 hrs by microdilution method; format: functional, organism-based; summary of the method: as §1
[15] = system: Saccharomyces cerevisiae; experiment: Fungicidal activity against Saccharomyces cerevisiae CT-2a mutant after 24 hrs by microdilution method; format: functional
[16] = system: PC-6; experiment: Cytotoxicity against human PC6 cells; format: functional
Summary of the method: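 Human PC-6 lung cancer cells; growth inhibition read as GI50; DMSO kept below 0.5% final for human cells.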

[17] = system: Saccharomyces cerevisiae; experiment: Induction of multibudding phenotype in Saccharomyces cerevisiae YPH500 after 18 hrs by microscopy; format: functional, organism-based; summary of the method: as §3

CCc1c(C)c(C#N)c2nc3ccccc3n2c1NCCN(CC)CC
8 µg/mL: MIC [2]
2 µg/mL: MIC [3]
> 32 µg/mL: MIC [4] | MIC50 [4] | MIC [5] | MIC50 [5] | MIC [6] | MIC50 [6] | MIC [7] | MIC50 [7] | MFC [8] | MFC [9]
1 µg/mL: MIC [1] | MIC50 [1] | MIC50 [2] | MIC50 [3]
inactive: Activity [13] | Activity [14]
> 16 µg/mL: GI50 [16]
active: Activity [10] | Activity [11] | inhibition [12] | Activity [17]
> 64 µg/mL: MIC [15]
